Assay type in all cases: functional, cell-based
Experiment [1] has as its system K562. In words: Cytotoxicity against human K562 cells after 72 hrs by SRB assay. Particulars: K562, 72 h. On the technique in general: The SRB assay estimates cell density from bound dye.
Experiment [2] has as its system A549. In words: Cytotoxicity against human A549 cells after 72 hrs by SRB assay. Particulars: A549, 72 h. Summed up: (§1)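 Adherent tumour cells seeded 24 h before treatment, then exposed continuously to a range of compound concentrations for 72 h. Cells were then fixed and stained with sulforhodamine B to read growth, and IC50 values were derived from the concentration series.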

Experiment [3] concerns HT-29. The experiment in a line: Cytotoxicity against human HT29 cells after 72 hrs by SRB assay. Particulars: HT-29, 72 h. Put shortly:
as §1

In general, IC50 refers to the concentration that inhibits the measured activity by half.

Turning to `C=C1C(=O)[C@]23C[C@H]1CC[C@H]2[C@@]12CO[C@@]3(O)[C@@H](O)[C@@H]1[C@@](C)(CO)CC[C@@H]2O` [PARVIFOLINE C], in experiment [1], the IC50 came out at 13.8 µM.
Regarding `C=C1C(=O)[C@]23[C@H](O)[C@H]1CC[C@H]2[C@@]12CO[C@@]3(O)[C@@H](O)[C@@H]1[C@@](C)(CO)CC[C@@H]2O` [PARVIFOLINE D], the IC50 in experiment [1], in experiment [2] and in experiment [3] was greater than 100 µM each time.
In the case of `C=C1C(=O)[C@]23C[C@H]1[C@@H](O)C=C2[C@@]12CO[C@@]3(O)[C@@H](O)[C@@H]1C(C)(C)CC[C@@H]2O` [PARVIFOLINE F], the IC50 in experiment [1], in experiment [2] and in experiment [3] was greater than 100 µM in each case.
On to `C=C1[C@@H]2C[C@@H](OC(C)=O)[C@H]3[C@@]45CO[C@@](O)(C(=O)[C@@H]4C(C)(C)CC[C@@H]5OC(C)=O)[C@]3(C2)[C@@H]1OC(C)=O` [PARVIFOLINE G], for which the IC50 in experiment [1], in experiment [2] and in experiment [3] was greater than 100 µM each time.
Take `C=C1C(=O)[C@]23C[C@H]1C[C@H](OC(C)=O)[C@H]2[C@@]12CO[C@@]3(O)[C@@H](O)[C@@H]1C(C)(C)CC[C@@H]2O` [PARVIFOLINE H]: the IC50 in experiment [1], in experiment [2] and in experiment [3] was greater than 100 µM in each case.
Turning to `C=C1C(=O)[C@]23C[C@H]1C[C@H](O)[C@H]2[C@@]12CO[C@@]3(O)[C@@H](O)[C@@H]1C(C)(C)CC[C@@H]2OC(C)=O` [PARVIFOLINE I], the IC50 in experiment [1], in experiment [2] and in experiment [3] was greater than 100 µM throughout.
As for `COC[C@H]1C(=O)[C@]23C[C@H]1C[C@H](OC(C)=O)[C@H]2[C@@]12CO[C@@]3(O)[C@@H](O)[C@@H]1C(C)(C)CC[C@@H]2O` [PARVIFOLINE J], the IC50 in experiment [1], in experiment [2] and in experiment [3] was greater than 100 µM each time.

The record behind these values is ChEMBL document CHEMBL1157325, “7alpha,20-epoxy-ent-kauranoids from Isodon parvifolius” (J Nat Prod, 2006).
